Measured values of several laboratories.

Structure (SMILES)	tested on	assay	system	setting	quantity	result
COC(=O)c1cc(-c2cccc(NC(=O)Nc3cc(Cl)ccc3Cl)c2)on1	Mycolicibacterium fortuitum	microbial growth, broth dilution	ATCC6841	48 h	MIC	> 64 µg/mL
NCC(=O)Nc1ccc(-n2nc(C(F)(F)F)cc2-c2ccc3c(ccc4ccccc43)c2)cc1	Human immunodeficiency virus 1	viral replication, inhibitor	human PBMC	clinical isolate	IC90	2240 nM
CC(C(=O)NCc1ccccc1)c1cccc(C(OC(=O)NCc2ccccc2)c2ccccc2)c1 (stereo not drawn)	CCRF-CEM	cell growth or viability	–	72 h	IC50	2700 nM
N.N.[Cl][Pt][Cl]	PK-59	cell growth or viability, MTT	–	24 h	IC50	2660 nM
COC(=O)c1cc(-c2cccc(NC(=S)Nc3ccc([N+](=O)[O-])cc3)c2)on1	Mycolicibacterium fortuitum	microbial growth, broth dilution	ATCC6841	48 h	MIC	> 64 µg/mL
CC(C(=O)N1CCCCC1)c1cccc(C(OC(=O)N2CCCCC2)c2ccccc2)c1 (stereo not drawn)	CCRF-CEM	cell growth or viability	–	72 h	IC50	13000 nM
N#Cc1ccc(NC(=S)NN=Cc2ccc(O)cc2)cc1	CCRF-CEM	cell growth or viability	–	72 h	IC50	107 µg/mL
Cc1ccc(-c2nc3ccc(C)cn3c2CC(=O)N(C)C)cc1	Mycobacterium marinum	microbial growth	–	5 days	MIC	> 50 µM
Nc1nc(O)c2ncn(COC(CO)CO)c2n1	Cowpox virus	microbial growth	–	–	MIC50	> 100 µM
COC(=O)c1cc(-c2cccc(NC(=O)Nc3ccc(F)cc3)c2)on1	Mycolicibacterium fortuitum	microbial growth, broth dilution	ATCC6841	48 h	MIC	> 64 µg/mL
N#Cc1ccc(NC(=S)NN=Cc2ccccc2)cc1	CCRF-CEM	cell growth or viability	–	72 h	IC50	83 µg/mL
COC(=O)c1cc(-c2cccc(NC(=O)NCc3ccccc3)c2)on1	Mycolicibacterium fortuitum	microbial growth, broth dilution	ATCC6841	48 h	MIC	> 64 µg/mL
CCOC(=O)c1c(CSc2ccccc2)n(C)c2cc(Br)c(O)c(CN(C)C)c12.Cl.O	Cowpox virus	microbial growth	–	–	MIC50	> 20 µg/mL
[H]/N=C(/N)N[C@H]1[C@H](O)[C@@H](O)[C@H](O[C@@H]2O[C@@H](C)[C@](O)(C=O)[C@H]2O[C@@H]2O[C@@H](CO)[C@H](O)[C@@H](O)[C@@H]2NC)[C@@H](N/C(N)=N\[H])[C@@H]1O	Mycolicibacterium fortuitum	microbial growth	ATCC6841	–	MIC	50 µg/mL
Nc1ccn(C[C@@H](CO)OCP(=O)(O)O)c(=O)n1	Cowpox virus	viral replication	–	–	IC50	30000 nM
COC(=O)c1cc(-c2cccc(NC(=O)Nc3ccc(C(F)(F)F)cc3)c2)on1	Mycolicibacterium fortuitum	microbial growth, broth dilution	ATCC6841	48 h	MIC	> 64 µg/mL
Nc1nc2c(ncn2COCCO)c(=O)[nH]1	Cowpox virus	microbial growth	–	–	MIC50	250 µM
CO[C@H]1/C=C/O[C@@]2(C)Oc3c(C)c(O)c4c(O)c(c(/C=N/N5CCN(C)CC5)c(O)c4c3C2=O)NC(=O)/C(C)=C\C=C\[C@H](C)[C@H](O)[C@@H](C)[C@@H](O)[C@@H](C)[C@H](OC(C)=O)[C@@H]1C	Mycobacterium marinum	microbial growth	ATCC927	–	MIC	< 0.2 µg/mL
